Laboratory results taken from ChEMBL document CHEMBL3861994, “1,2,3-Triazole-based inhibitors of Porphyromonas gingivalis adherence to oral streptococci and biofilm formation” (Bioorg Med Chem, 2016).

Legend:
Porphyromonas gingivalis [1] = assay: Growth inhibition of Porphyromonas gingivalis at 60 uM measured after 24 hrs
[2] = (§1) Inhibition of Porphyromonas gingivalis ATCC 33277 MFA interaction with Streptococcus gordonii DL1(1) antigen 1/2 assessed as inhibition of 5(6)-carboxyfluorescein N-hydroxysuccinimide ester-labeled Porphyromonas gingivalis ATCC 33277 cell adhesion to hexidium iodide-labeled Streptococcus gordonii DL1(1) by measuring inhibition of biofilm formation preincubated with Porphyromonas gingivalis ATCC 33277 for 30 mins followed by addition to Streptococcus gordonii DL1(1) culture measured after 22 hrs by laser scanning confocal microscopy; assay type: cell-based
In short: (§2)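 Hexidium iodide-labelled S. gordonii (OD600 0.8 in PBS, pH 7.2) was bound to coverslips for 24 h, anaerobic, 37 °C. Carboxyfluorescein-labelled P. gingivalis (OD600 0.4) was preincubated 30 min at room temperature with compound (0–60 μM final, from 1000X DMSO stock), added, then incubated 22 h anaerobically. After fixation, confocal z-stacks (488/552 nm) were taken. IC50 is 50% reduction of the green/red fluorescence ratio; triplicates, three independent experiments.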

[3] = Cytotoxicity against gingival epithelial cells (unknown origin); assay type: toxicity, cell-based; conditions: epithelial cell
Streptococcus gordonii [4] = assay: Growth inhibition of Streptococcus gordonii at 60 uM measured after 24 hrs; conditions: read-out: GI
Porphyromonas gingivalis [5] = assay: Growth inhibition of Porphyromonas gingivalis at 40 uM measured after 24 hrs
Streptococcus gordonii [6] = assay: Growth inhibition of Streptococcus gordonii at 40 uM measured after 24 hrs; conditions: read-out: GI
Streptococcus gordonii [7] = assay: Growth inhibition of Streptococcus gordonii at 20 uM measured after 24 hrs; conditions: read-out: GI
Porphyromonas gingivalis [8] = assay: Growth inhibition of Porphyromonas gingivalis at 20 uM measured after 24 hrs
ATCC 33277 = assay: as §1; assay type: cell-based
In short: as §2

Streptococcus gordonii [9] = assay: Growth inhibition of Streptococcus gordonii at 5 uM measured after 24 hrs; conditions: read-out: GI
Porphyromonas gingivalis [10] = assay: Growth inhibition of Porphyromonas gingivalis at 5 uM measured after 24 hrs

Structure (SMILES) | IC50 [2] | Activity [3] | further results
COc1ccc(-c2nc(-c3cccc(-n4cc(-c5ccc(Oc6ccccc6)cc5)nn4)c3)oc2-c2ccc(OC)cc2)cc1 | > 60 µM | Toxic | –
CCCCCc1ccc(-c2cn(-c3cccc(-c4nc(-c5ccc(OC)cc5)c(-c5ccc(OC)cc5)o4)c3)nn2)cc1 | > 60 µM | Toxic | –
FC(F)(F)c1cc(-c2cn(Cc3nc(-c4ccccc4)c(-c4ccccc4)o3)nn2)cc(C(F)(F)F)c1 | > 60 µM | Toxic | –
FC(F)(F)c1ccccc1-c1cn(Cc2nc(-c3ccc(Br)cc3)c(-c3ccc(Br)cc3)o2)nn1 | > 60 µM | Toxic | –
Fc1cccc(-c2cn(Cc3nc(-c4ccc(Cl)cc4)c(-c4ccc(Cl)cc4)o3)nn2)c1 | > 60 µM | Toxic | –
Fc1cccc(-c2cn(Cc3nc(-c4ccccc4)c(-c4ccccc4)o3)nn2)c1 | > 60 µM | Toxic | –
COc1ccccc1-c1cn(Cc2nc(-c3ccc(F)cc3)c(-c3ccc(F)cc3)o2)nn1 | > 60 µM | Toxic | –
Fc1ccc(-c2nc(Cn3cc(-c4cccnc4)nn3)oc2-c2ccc(F)cc2)cc1 | 59.8 µM | Toxic | –
COc1ccc2cc(-c3cn(Cc4nc(-c5ccccc5)c(-c5ccccc5)o4)nn3)ccc2c1 | > 60 µM | Toxic | –
Clc1ccc(-c2nc(Cn3cc(-c4cccnc4)nn3)oc2-c2ccc(Cl)cc2)cc1 | > 60 µM | Toxic | –
COc1ccccc1-c1cn(Cc2nc(-c3ccc(Cl)cc3)c(-c3ccc(Cl)cc3)o2)nn1 | 56.8 µM | Toxic | growth inhibition (GI) (Porphyromonas gingivalis [1]): -19.6%; inhibition at 60 µM (Streptococcus gordonii [4]): 6.6%
COc1ccc(-c2nc(-c3cccc(-n4cc(-c5ccc(F)cc5)nn4)c3)oc2-c2ccc(OC)cc2)cc1 | 53 µM | Toxic | growth inhibition (GI) (Porphyromonas gingivalis [5]): -14.6%; inhibition at 40 µM (Streptococcus gordonii [6]): -22.1%
COc1ccccc1-c1cn(Cc2nc(-c3ccccc3)c(-c3ccccc3)o2)nn1 | > 60 µM | Toxic | –
c1ccc(Oc2ccc(-c3cn(Cc4nc(-c5ccccc5)c(-c5ccccc5)o4)nn3)cc2)cc1 | > 60 µM | Toxic | –
Fc1ccc(-c2nc(Cn3cc(-c4ccccc4C(F)(F)F)nn3)oc2-c2ccc(F)cc2)cc1 | > 60 µM | Toxic | –
Fc1ccc(-c2cn(Cc3nc(-c4ccccc4)c(-c4ccccc4)o3)nn2)cc1 | > 60 µM | Toxic | –
Fc1ccc(-c2nc(Cn3cc(-c4cccc(F)c4)nn3)oc2-c2ccc(F)cc2)cc1 | > 60 µM | Toxic | –
c1ccc(-c2nc(Cn3cc(-c4cccnc4)nn3)oc2-c2ccccc2)cc1 | > 60 µM | Toxic | –
Fc1cccc(-c2cn(Cc3nc(-c4ccc(Br)cc4)c(-c4ccc(Br)cc4)o3)nn2)c1 | > 60 µM | Toxic | –
Cc1ccccc1-c1cn(Cc2nc(-c3ccccc3)c(-c3ccccc3)o2)nn1 | > 56.3 µM | Toxic | –
FC(F)(F)c1ccccc1-c1cn(Cc2nc(-c3ccccc3)c(-c3ccccc3)o2)nn1 | > 60 µM | Toxic | –
COc1ccc(-c2nc(-c3cccc(-n4cc(-c5cccnc5)nn4)c3)oc2-c2ccc(OC)cc2)cc1 | 57.7 µM | Toxic | –
FC(F)(F)c1ccccc1-c1cn(Cc2nc(-c3ccc(Cl)cc3)c(-c3ccc(Cl)cc3)o2)nn1 | 56.7 µM | Toxic | –

Continued, in another order:

IC50 [2] | Structure (SMILES) | Activity [3] | further results
5.3 µM | COc1ccc2cc(-c3cn(Cc4nc(-c5ccc(Cl)cc5)c(-c5ccc(Cl)cc5)o4)nn3)ccc2c1 | Toxic | growth inhibition (GI) (Porphyromonas gingivalis [1]): 0.3%; inhibition at 60 µM (Streptococcus gordonii [4]): -3.8%
43 µM | COc1ccccc1-c1cn(Cc2nc(-c3ccc(Br)cc3)c(-c3ccc(Br)cc3)o2)nn1 | Toxic | growth inhibition (GI) (Porphyromonas gingivalis [1]): -12.4%; inhibition at 60 µM (Streptococcus gordonii [4]): 11.1%
33.4 µM | COc1ccc2cc(-c3cn(Cc4nc(-c5ccc(Br)cc5)c(-c5ccc(Br)cc5)o4)nn3)ccc2c1 | Toxic | growth inhibition (GI) (Porphyromonas gingivalis [1]): -9.9%; inhibition at 60 µM (Streptococcus gordonii [4]): -8.6%
47.4 µM | COc1ccc(-c2nc(-c3cccc(-n4cc(-c5cc(C(F)(F)F)cc(C(F)(F)F)c5)nn4)c3)oc2-c2ccc(OC)cc2)cc1 | Toxic | –
40.9 µM | Clc1ccc(-c2nc(-c3ccc(-n4cc(-c5cccnc5)nn4)cc3)oc2-c2ccc(Cl)cc2)cc1 | Toxic | –
29.3 µM | COc1ccc2cc(-c3cn(Cc4nc(-c5ccc(F)cc5)c(-c5ccc(F)cc5)o4)nn3)ccc2c1 | Toxic | growth inhibition (GI) (Porphyromonas gingivalis [1]): -3.3%; inhibition at 60 µM (Streptococcus gordonii [4]): 0.2%
36.9 µM | CC(C)CCNc1nc(NCCC(C)C)nc(-c2cn(Cc3nc(-c4ccccc4)c(-c4ccccc4)o3)nn2)n1 | Toxic | growth inhibition (GI) (Porphyromonas gingivalis [1]): 72.8%; inhibition at 60 µM (Streptococcus gordonii [4]): 6.8%
27 µM | COc1ccc(-c2nc(-c3cccc(-n4cc(-c5ccccc5C(F)(F)F)nn4)c3)oc2-c2ccc(OC)cc2)cc1 | Toxic | growth inhibition (GI) (Porphyromonas gingivalis [5]): -1.6%; inhibition at 40 µM (Streptococcus gordonii [6]): -9.7%
35.5 µM | CCCCCc1ccc(-c2cn(Cc3nc(-c4ccccc4)c(-c4ccccc4)o3)nn2)cc1 | Toxic | growth inhibition (GI) (Porphyromonas gingivalis [1]): -14.5%; inhibition at 60 µM (Streptococcus gordonii [4]): 6.6%
37.3 µM | COc1ccccc1-c1cn(-c2ccc(-c3nc(-c4ccc(Cl)cc4)c(-c4ccc(Cl)cc4)o3)cc2)nn1 | Toxic | –
7.7 µM | COc1ccccc1-c1cn(-c2ccc(-c3nc(-c4ccc(F)cc4)c(-c4ccc(F)cc4)o3)cc2)nn1 | Toxic | inhibition at 20 µM (Streptococcus gordonii [7]): -7.8%; growth inhibition (GI) (Porphyromonas gingivalis [8]): -0.5%
25.1 µM | FC(F)(F)c1ccccc1-c1cn(-c2ccc(-c3nc(-c4ccc(Cl)cc4)c(-c4ccc(Cl)cc4)o3)cc2)nn1 | Toxic | –
20.3 µM | COc1ccc2cc(-c3cn(-c4cccc(-c5nc(-c6ccc(Br)cc6)c(-c6ccc(Br)cc6)o5)c4)nn3)ccc2c1 | Toxic | –
15.7 µM | Fc1cccc(-c2cn(-c3ccc(-c4nc(-c5ccc(Cl)cc5)c(-c5ccc(Cl)cc5)o4)cc3)nn2)c1 | Toxic | –
31 µM | Brc1ccc(-c2nc(-c3cccc(-n4cc(-c5cccnc5)nn4)c3)oc2-c2ccc(Br)cc2)cc1 | Toxic | –
52.2 µM | COc1ccc2cc(-c3cn(-c4ccc(-c5nc(-c6ccc(F)cc6)c(-c6ccc(F)cc6)o5)cc4)nn3)ccc2c1 | Toxic | –
50.9 µM | Brc1ccc(-c2nc(Cn3cc(-c4cccnc4)nn3)oc2-c2ccc(Br)cc2)cc1 | Toxic | –
15 µM | COc1ccccc1-c1cn(-c2cccc(-c3nc(-c4ccc(Br)cc4)c(-c4ccc(Br)cc4)o3)c2)nn1 | Toxic | growth inhibition (GI) (Porphyromonas gingivalis [5]): 4.3%; inhibition (ATCC 33277): Dose-dependent effect; inhibition at 40 µM (Streptococcus gordonii [6]): 10.5%
51.5 µM | Fc1ccc(-c2nc(-c3ccc(-n4cc(-c5cccc(F)c5)nn4)cc3)oc2-c2ccc(F)cc2)cc1 | Toxic | –
15.2 µM | FC(F)(F)c1ccccc1-c1cn(-c2cccc(-c3nc(-c4ccc(Br)cc4)c(-c4ccc(Br)cc4)o3)c2)nn1 | Toxic | growth inhibition (GI) (Porphyromonas gingivalis [5]): -0.6%; inhibition at 40 µM (Streptococcus gordonii [6]): 2%
12.8 µM | Fc1ccc(-c2nc(-c3ccc(-n4cc(-c5ccccc5C(F)(F)F)nn4)cc3)oc2-c2ccc(F)cc2)cc1 | Toxic | growth inhibition (GI) (Porphyromonas gingivalis [5]): 0.1%; inhibition at 40 µM (Streptococcus gordonii [6]): -11%
13 µM | COc1ccc(-c2nc(-c3cccc(-n4cc(-c5ccc6cc(OC)ccc6c5)nn4)c3)oc2-c2ccc(OC)cc2)cc1 | Toxic | inhibition at 20 µM (Streptococcus gordonii [7]): -1.3%; growth inhibition (GI) (Porphyromonas gingivalis [8]): 3%
5.9 µM | COc1ccc(-c2nc(-c3cccc(-n4cc(-c5cccc(F)c5)nn4)c3)oc2-c2ccc(OC)cc2)cc1 | Toxic | growth inhibition (GI) (Porphyromonas gingivalis [5]): -2.6%; inhibition at 40 µM (Streptococcus gordonii [6]): -9.1%
25.6 µM | Fc1ccc(-c2nc(-c3ccc(-n4cc(-c5cccnc5)nn4)cc3)oc2-c2ccc(F)cc2)cc1 | Toxic | –
32.4 µM | COc1ccc2cc(-c3cn(-c4ccc(-c5nc(-c6ccc(Cl)cc6)c(-c6ccc(Cl)cc6)o5)cc4)nn3)ccc2c1 | Toxic | –
15.4 µM | COc1ccc(-c2nc(-c3cccc(-n4cc(-c5ccccc5OC)nn4)c3)oc2-c2ccc(OC)cc2)cc1 | Toxic | growth inhibition (GI) (Porphyromonas gingivalis [5]): -6.2%; inhibition at 40 µM (Streptococcus gordonii [6]): 0.8%
5 µM | Fc1cccc(-c2cn(-c3cccc(-c4nc(-c5ccc(Br)cc5)c(-c5ccc(Br)cc5)o4)c3)nn2)c1 | Toxic | inhibition at 5 µM (Streptococcus gordonii [9]): -5.7%; growth inhibition (GI) (Porphyromonas gingivalis [10]): -4.3%
